Assay results reported in ChEMBL document CHEMBL4376884, “Toward a Rational Design of Polyamine-Based Zinc-Chelating Agents for Cancer Therapies” (J Med Chem, 2020).
Activity calls are given as the source filed them. No cut-off for these calls is given here.

Columns and labels:
[1] = test system: PC-3; test: Induction of apoptosis in human PC3 cells assessed as early apoptotic cells at 10 uM incubated for 24 hrs by annexin V-FITC and propidium iodide staining based flow cytometry analysis (reference value: 0.24 %); type: functional
[2] = test system: Jurkat; test: Antiproliferative activity against human Jurkat cells assessed as reduction in cell viability at 10 uM incubated for 48 hrs by cell titer-glo assay; type: functional, cell-based
Outline: (§1)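 Cells plated and treated 24 h later with 10 µM compound for 48 h; viable cells quantified by CellTiter-Glo ATP luminescence. Expressed as percentage of viable cells relative to untreated; mean ± SD of three independent experiments, each in triplicate.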

[3] = test system: LN-229; test: Antiproliferative activity against human LN229 cells assessed as reduction in cell viability at 10 uM incubated for 48 hrs by cell titer-glo assay; type: functional, cell-based; outline: as §1
[4] = test system: PC-3; test: Antiproliferative activity against human PC3 cells assessed as reduction in cell viability at 10 uM incubated for 48 hrs by cell titer-glo assay; type: functional, cell-based; outline: as §1
[5] = test system: SW-620; test: Antiproliferative activity against human SW620 cells assessed as reduction in cell viability at 10 uM incubated for 48 hrs by cell titer-glo assay; type: functional, cell-based; outline: as §1
[6] = test system: PC-3; test: Induction of cell morphological changes in human PC3 cells assessed as random membrane blebbing at 10 uM incubated for 24 to 48 hrs by phase contrast microscopy; type: functional, cell-based
Outline: (§2)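 LN229 and PC3 cells exposed to 10 µM compound for the indicated time-points, then imaged live by phase-contrast microscopy for morphology.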

[7] = test system: LN-229; test: Induction of cell morphological changes in human LN229 cells assessed as loss of cell adherence at 10 uM incubated for 24 to 48 hrs by phase contrast microscopy; type: functional, cell-based; outline: as §2
[8] = test system: LN-229; test: Induction of cell morphological changes in human LN229 cells assessed as cell rounding at 10 uM incubated for 24 to 48 hrs by phase contrast microscopy; type: functional, cell-based; outline: as §2
[9] = test system: PC-3; test: Induction of cell morphological changes in human PC3 cells assessed as cell shrinkage at 10 uM incubated for 24 to 48 hrs by phase contrast microscopy; type: functional, cell-based; outline: as §2
[10] = test system: MCF7; test: Antiproliferative activity against human MCF7 cells assessed as reduction in cell viability incubated for 48 hrs by cell titer-glo assay; type: functional, cell-based; conditions: MCF7, 48 h
Outline: (§3)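 Dose-response: cells plated, treated 24 h later for 48 h, then ATP measured by CellTiter-Glo luminescence. IC50 given as mean ± SD from three independent experiments, each in triplicate. Fibroblasts came from individuals. Cells were kept in RPMI or DMEM with 10% heat-inactivated FBS and penicillin/streptomycin at 37 °C, 5% CO2.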

[11] = test system: Fibroblast; test: Cytotoxicity against human Fibroblast assessed as reduction in cell viability incubated for 48 hrs by cell titer-glo assay; type: cell-based; outline: as §3
[12] = test system: Jurkat; test: Cell cycle arrest in human Jurkat cells assessed as decrease in cell accumulation at G2 phase at 10 uM incubated for 24 hrs by propidium iodide staining based flow cytometry analysis; type: functional
[13] = test system: U-87 MG; test: Cell cycle arrest in human U87MG cells assessed as decrease in cell accumulation at G2 phase at 10 uM incubated for 24 hrs by propidium iodide staining based flow cytometry analysis; type: functional; conditions: U-87MG ATCC
[14] = test system: LN-229; test: Cell cycle arrest in human LN229 cells assessed as cell accumulation at G2/M phase at 10 uM incubated for 24 hrs by propidium iodide staining based flow cytometry analysis relative to control; type: functional
[15] = test system: LN-229; test: Cell cycle arrest in human LN229 cells assessed as cell accumulation at G1 phase at 10 uM incubated for 48 hrs by propidium iodide staining based flow cytometry analysis relative to control; type: functional
[16] = test system: LN-229; test: Induction of cellular senescence in human LN229 cells assessed as flattened cells at 10 uM incubated for 24 hrs by phase contrast microscopy; type: functional, cell-based
Outline: (§4)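 LN229 and PC3 cells, 12×10^4 per well in 6-well plates, treated with 10 µM compound for 24 h. Senescence-associated β-gal staining: fixed in 2% formaldehyde/0.2% glutaraldehyde for 10 min at RT, stained with 1 mg/mL X-gal at 37 °C for 24 h without CO2. Blue cells counted in at least 10 fields at 10x and given as percent of total; four independent experiments. Morphology viewed by phase contrast at ×100.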

[17] = test system: LN-229; test: Induction of cellular senescence in human LN229 cells assessed as wider cells at 10 uM incubated for 24 hrs by phase contrast microscopy; type: functional, cell-based; outline: as §4
[18] = test system: LN-229; test: Induction of cellular senescence in human LN229 cells assessed as cells with irregular shape at 10 uM incubated for 24 hrs by phase contrast microscopy; type: functional, cell-based; outline: as §4
[19] = test system: LN-229; test: Induction of cellular senescence in human LN229 cells assessed as larger volume of cell at 10 uM incubated for 24 hrs by phase contrast microscopy; type: functional, cell-based; outline: as §4
[20] = test system: LN-229; test: Induction of cellular senescence in human LN229 cells assessed as increase in nuclear size at 10 uM incubated for 24 hrs by phase contrast microscopy; type: functional, cell-based; outline: as §4
[21] = test system: PC-3; test: Induction of cellular senescence in human PC3 cells assessed as cells with irregular shape at 10 uM incubated for 24 hrs by phase contrast microscopy; type: functional, cell-based; outline: as §4
[22] = organism: Homo sapiens; test: Induction of apoptosis in human SP53 cells assessed as increase in caspase-3/7 activation at 10 uM incubated for 48 hrs by luminometric caspase-glo 3/7 assay; type: functional, cell-based
Outline: (§5)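 Cells in RPMI or DMEM with 10% heat-inactivated FBS and penicillin/streptomycin, 37 °C, 5% CO2, treated with 10 µM compound for 48 h. Caspase-3 and caspase-7 activity read by luminescent Caspase-Glo 3/7 assay, reported as fold induction over untreated cells; mean ± SD of three independent experiments, each in triplicate.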

[23] = test system: Jurkat; test: Induction of apoptosis in human Jurkat cells assessed as increase in caspase-3/7 activation at 10 uM incubated for 48 hrs by luminometric caspase-glo 3/7 assay; type: functional, cell-based; outline: as §5
[24] = organism: Homo sapiens; test: Induction of apoptosis in human JMV2 cells assessed as increase in caspase-3/7 activation at 10 uM incubated for 48 hrs by luminometric caspase-glo 3/7 assay; type: functional, cell-based; outline: as §5
[25] = test system: SW480; test: Induction of apoptosis in human SW480 cells assessed as increase in caspase-3/7 activation at 10 uM incubated for 48 hrs by luminometric caspase-glo 3/7 assay; type: functional, cell-based; outline: as §5
[26] = test system: LN-229; test: Induction of apoptosis in human LN229 cells assessed as increase in caspase-3/7 activation at 10 uM incubated for 48 hrs by luminometric caspase-glo 3/7 assay; type: functional, cell-based; outline: as §5
[27] = test system: LN-229; test: Induction of mitochondrial membrane potential loss in human LN229 cells at 10 uM measured upto 48 hrs by JC-1 staining based flow cytometry analysis; type: functional, cell-based
Outline: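 LN229 cells seeded at 5×10^5 cells/mL and adhered overnight, then given medium with 10 µM compound for the indicated time-points. Readout is mean FL3 (aggregate, 590 nm)/FL1 (monomer, 530 nm) fluorescence ratio; mean ± SD of three determinations.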

[28] = test system: PC-3; test: Induction of apoptosis in human PC3 cells assessed as early apoptotic cells at 10 uM incubated for 72 hrs by annexin V-FITC and propidium iodide staining based flow cytometry analysis (reference value: 0.24 %); type: functional
[29] = test system: PC-3; test: Antiproliferative activity against human PC3 cells assessed as reduction in cell viability at 10 uM incubated for 48 hrs in presence of Fe2+ ion by MTT assay; type: functional, cell-based
Outline: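 LN229 and PC3 cells plated, then 24 h later given 10 µM compound with or without 15 µM ZnCl2, CuCl2, FeCl2 or FeCl3 for 48 h. Medium replaced, MTT (12 mM solution) added for 4 h, formazan dissolved in DMSO, absorbance read at 540 nm. Percent viable versus untreated; mean ± SD of three experiments in triplicate.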

| SMILES | Activity [1] [%] | Activity [2] | Activity [3] | Activity [4] | Activity [5] | Activity [6] | Activity [7] | Activity [8] | Activity [9] | IC50 [10] [µM] | IC50 [11] [µM] | Activity [12] | Activity [13] | Activity [14] [%] | Activity [15] [%] | Activity [16] | Activity [17] | Activity [18] | Activity [19] | Activity [20] | also measured |
| --- | --- | --- | --- | --- | --- | --- | --- | --- | --- | --- | --- | --- | --- | --- | --- | --- | --- | --- | --- | --- | --- |
| CN(CCNCc1ccccn1)CCNCc1ccccn1 | 0.8 | Active | Active | Active | Active | Active | Active | Active | Active | 3.13 | 20.5 | Active | Active | 22.1 | 66.1 | Active | Active | Active | Active | Active | Activity [21]: Active; Activity [22]: Active; Activity [23]: Active; Activity [24]: Active; Activity [25]: Active; Activity [26]: Active; Activity [27]: Active; Activity [28]: 14.27%; Activity [29]: Active |
| c1ccc(CNCCN(CCNCc2ccccn2)Cc2ccc3ccccc3c2)nc1 | 0.63 | Active | Active | Active | Active | Active | Active | Active | Active | 3.19 | 29.7 | Active | Active | 22.1 | 74.7 | Active | Active | Active | Active | Active | Activity [21]: Active; Activity [22]: Active; Activity [23]: Active; Activity [24]: Active; Activity [25]: Active; Activity [26]: Active; Activity [27]: Active; Activity [28]: 14.7%; Activity [29]: Active |
